Compound activity deposited in PubChem by several laboratories.
Beta apoptosis – blocks beta cell apoptosis; INS-1E cytokine-induced death, ATP luminescence, 48 h; percent of positive-control rescue, neutral wells zero; hit rate 0.8% among 300,000; protection from apoptosis, % (test concentration not listed);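 active means Every replicate reaches about 75%, or at least half do and their mean reaches it too, limit read from the data; inconclusive means At least half of replicates reach the limit but their mean does not; inactive means Under half of replicates reach the limit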;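 further: 0% = cytokine-treated negative control wells and 100% = positive control rescue; higher means more ATP so stronger rescue from cytokine killing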
T cruzi repl – blocks replication of Trypanosoma cruzi | T. cruzi beta-gal in NIH3T3, luminescence, 90 h | inhibition, % (no concentration beside the values) | hit rate 1.4% among 300,000 | AID 1885;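 active means mean inhibition across valid replicates above about 55%, limit read from the data; inconclusive means mean below that limit but half or more replicates reach it; inactive means mean below it, under half of replicates reach it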;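 further: signal also drops with host cell toxicity which is not excluded here; 0% = plate median of DMSO wells and 100% = zero luminescence signal; higher percent means less beta-gal luminescence so fewer parasites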
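Read-out: Parasite load inhibition, % | Test system: Mouse NIH/3T3 fibroblasts infected with β-gal-expressing T. cruzi Tulahuen C4 | Amount: 5,000 cells/well | Medium: DMEM, 2% fetal bovine serum | Signal: GalScreen β-gal luminescence, detergent lysis, 60 min | Timing: 3 h attach, ≥90 h co-culture | Also added: Tulahuen C4 trypomastigotes, 5000/well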
SKKanGAS inh – inhibitors of SKKanGAS S. pyogenes growth in kanamycin (SK-promoter or general growth effect). AID 1662. BacTiter-Glo, 6 h. inhibition, % at 7.5 µM. hit rate 1.3% among 300,000;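 active means mean replicate score, as percent of positive control median, at least 50; inconclusive means mean below 50 but one replicate at or above 50; inactive means mean and every replicate below 50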;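 further: strain carries kanamycin resistance gene driven by streptokinase promoter and grows in 40 µg/ml kanamycin; loss of luminescence reflects streptokinase promoter inhibition or plain growth inhibition; 0% = median of DMSO wells and 100% = positive control at its reference dose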
CSC inhib – blocks cancer stem cells; cancer stem cell-like cells viability, luminescence; inhibition, % at 7.5 µM; hit rate 1.1% among 300,000; in the data active means inhibition above about 75%; inconclusive means no clear call, values can overlap the other calls; tested in HMLE shEcad cells
Mdm2 MdmX PPI – disrupts the human Mdm2-MdmX interaction. SaOS-2 split-luciferase Mdm2/MdmX complementation, luminescence. inhibition, % at 8 µM. hit rate 3% among 330,000;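 active means inhibition of at least 50% at 8 µM in the primary screen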
Target sequence (O15151 whole entry, looked up): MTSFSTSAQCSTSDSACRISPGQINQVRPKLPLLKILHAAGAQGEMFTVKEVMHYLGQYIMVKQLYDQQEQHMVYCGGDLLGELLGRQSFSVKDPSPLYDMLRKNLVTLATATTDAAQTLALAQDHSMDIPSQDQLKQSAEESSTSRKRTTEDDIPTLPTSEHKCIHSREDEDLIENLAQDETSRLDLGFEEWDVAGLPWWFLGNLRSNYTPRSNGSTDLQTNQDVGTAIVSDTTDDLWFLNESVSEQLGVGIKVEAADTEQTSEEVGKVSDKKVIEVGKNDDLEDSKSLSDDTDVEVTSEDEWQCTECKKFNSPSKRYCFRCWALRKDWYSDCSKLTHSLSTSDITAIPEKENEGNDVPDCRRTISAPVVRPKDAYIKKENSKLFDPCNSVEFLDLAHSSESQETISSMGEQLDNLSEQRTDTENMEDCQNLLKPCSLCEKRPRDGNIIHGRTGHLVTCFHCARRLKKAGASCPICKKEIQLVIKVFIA
Target sequence (Q00987 whole entry, looked up): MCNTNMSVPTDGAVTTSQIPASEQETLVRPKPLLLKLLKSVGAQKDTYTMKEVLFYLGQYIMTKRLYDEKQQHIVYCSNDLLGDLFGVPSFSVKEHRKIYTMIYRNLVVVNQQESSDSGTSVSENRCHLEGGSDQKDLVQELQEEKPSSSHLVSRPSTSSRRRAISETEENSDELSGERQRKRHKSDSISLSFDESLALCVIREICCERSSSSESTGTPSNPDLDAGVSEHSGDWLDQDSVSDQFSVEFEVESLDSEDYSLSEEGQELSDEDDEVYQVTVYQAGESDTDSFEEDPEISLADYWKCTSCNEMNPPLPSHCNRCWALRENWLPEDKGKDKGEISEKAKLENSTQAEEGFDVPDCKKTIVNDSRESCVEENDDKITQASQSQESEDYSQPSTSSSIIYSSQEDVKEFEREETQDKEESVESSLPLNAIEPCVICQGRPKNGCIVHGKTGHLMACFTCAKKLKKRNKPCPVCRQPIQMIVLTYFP
Calb FLC – affects C. albicans growth with fluconazole. growth inhibition, % (no concentration beside the values). hit rate 0.57% among 300,000. AID 1979. C. albicans CaCi-2 (fluconazole-resistant clinical isolate) + fluconazole, Alamar Blue growth, 48 h;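 active means growth inhibition above about 58% in most replicates, limit read from the data, passing the limit was not always enough; inconclusive means exactly half the replicates above a set limit; inactive means most replicates below a set limit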;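 further: all wells also contain fluconazole at 8 µg/ml as a sub-toxic cotreatment; 0% = median of DMSO wells and 100% = median of geldanamycin control wells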
Mdm2-MdmX conf – human Mdm2/MdmX binding inhibition, confirmed | shares compounds with Mdm2 MdmX PPI | luminescent assay | inhibition, % at 8 µM | hit rate 55% among 10,000 | AID 489028; in the data active means inhibition above about 40%
Full FLuc ctr – inhibits full-length luciferase, flagging false Mdm2/MdmX hits; hit rate 77% among 6,200; shares compounds with Mdm2 MdmX PPI; inhibition, % at 8 µM; SaOS-2 full-length luciferase counterscreen, luminescence; AID 504607;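 active means mean inhibition at 8 µM reaching about 37%, which flags the compound as non-specific, limit read from the data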;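 further: p53-null SaOS-2 cells with luciferase driven by a doxycycline-inducible promoter; compound on cells about two nights before reading with doxycycline added after day one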
* = called active by the depositor; ? = inconclusive; · = no result shown. Only some compounds are listed: those with a hit (about 5.7% of all), similar ones and a draw of the others.

SMILES	Beta apoptosis	T cruzi repl	SKKanGAS inh	CSC inhib	Mdm2 MdmX PPI	Calb FLC	Mdm2-MdmX conf	others
CCN(CC)CCCNc1ccc(-c2nnc(-c3ccc(OCC(C)C)cc3)o2)cn1	13.6	54.9*	12.5	103.1*	100.4*	3.7	87.7*	Full FLuc ctr=23.9
Cc1cccc(NC(=S)NC(C)(C)CC(C)(C)C)c1	15.1	10.5	15.4	-1.7	-1.4	8.4	·
C#CCOCCOCCOCCNc1nc(N2CCN(C(=O)CCCCCCCCCCNC(=O)[C@H]([C@@H](C)CC)n3cc(CCCCCN)nn3)CC2)nc(N2CCN(C(=O)CCCCCCCCCCNC(=O)[C@H](CCCCN)n3cc(CCCC(=O)O)nn3)CC2)n1	0.9	·	·	8.7	22.6	·	·
O=C(Cc1n[nH]c(=O)c2ccccc12)OCC(=O)c1ccc2c(c1)OCCO2	12.7	37.5	2.8	64.1	55.3*	0.3	68.0*	Full FLuc ctr=93.7*
CCC(=O)N1c2ccc(S(=O)(=O)N3CCN(c4ccccc4Cl)CC3)cc2CC1C (stereo not drawn)	-9.1	17.5	8.3	0.4	22.3	-39.7	·
CC(C)[C@H](NC(=O)[C@H](Cc1ccccc1)n1c(=O)[nH]c2ccccc2c1=O)C(=O)N1CCC[C@H]1C(=O)O	-3.5	-4.9	-0.5	-1.1	19.0	-7.9	·
Cc1nc2ccc(C(=O)N3CCCC(CO)(Cc4ccc(F)cc4F)C3)cc2nc1C (stereo not drawn)	0.1	25.9	-14.2	11.2	4.6	-0.1	·
CCOC(=O)/C=c1\s/c(=C\c2ccccc2C)c(=O)n1CC(=O)NCc1ccc2c(c1)OCO2	9.5	11.5	9.0	44.7	92.1*	-4.8	67.5*	Full FLuc ctr=44.1*
O=S(=O)(Nc1nc2ccccc2s1)c1cc(F)ccc1F	2.3	7.4	8.6	1.2	6.5	33.0	·
COc1cc2c(cc1OC)C(c1ccccc1[N+](=O)[O-])N(C(C)=O)CC2 (stereo not drawn)	0.4	2.9	5.7	-9.5	10.8	0.6	·
O=C(N/N=C/c1cn(-c2ccccc2)nc1-c1cccs1)c1ccccc1F	7.5	-16.1	15.9	52.5	25.7	-10.5	·
O=C(Nc1ccc(F)cc1)Nc1ccc(N2CCCC2)c(S(=O)(=O)Nc2ccccc2Cl)c1	-1.4	19.3	45.2	-6.8	91.3*	-4.7	65.5*	Full FLuc ctr=20.4
CC1(C)C=Cc2cc3ccc(=O)oc3cc2O1	·	5.1	3.0	-10.9	-38.6	5.6	·
COc1ccccc1Cn1nnc2c(=O)[nH]c(C3CCN(C(=O)c4ccc(F)cc4)CC3)nc21	-2.6	-10.0	0.1	0.7	16.6	-0.2	·
Clc1ccc(Cn2ncc3c(NCc4ccco4)ncnc32)c(Cl)c1	24.4	-6.1	12.9	60.0	73.5*	5.1	65.9*	Full FLuc ctr=31.2
COc1ccccc1C(=O)C1CCCN(C(=O)c2cccnc2SC)C1 (stereo not drawn)	-3.1	1.5	0.9	-6.7	2.4	-18.3	·
CCC(C)Oc1cc(-c2ccnc(Nc3cccc(Cl)c3)n2)ccn1 (stereo not drawn)	-7.8	56.7*	15.1	-6.5	94.7*	-11.1	72.8*	Full FLuc ctr=25.4
C[C@H]1CCC[C@]2(C)C[C@H]3OC(=O)C(CN4CCCCCC4)[C@H]3C=C12 (stereo partly drawn)	-63.5	-14.4	-1.5	16.0	72.9*	3.2	48.5*	Full FLuc ctr=14.1
Cc1cccc2sc(N(CCN(C)C)C(=O)/C=C/c3cccs3)nc12	15.4	22.3	3.6	35.7	62.6*	15.5	31.4
Cc1cccc(C2(c3cccc(C)c3)CC2C(=O)Nc2ccc([N+](=O)[O-])cc2O)c1 (stereo not drawn)	·	5.4	72.4*	·	90.1*	38.7	94.3*	Full FLuc ctr=50.8*
Oc1c(N=NC(=S)Nc2ccccc2F)c2ccccc2n1Cc1ccc(Cl)cc1	38.4	60.9*	57.7*	27.2	53.5*	7.1	46.0*	Full FLuc ctr=68.5*
COC(=O)c1ccc2nc(C)cc(Nc3ccc(N(C)C)cc3)c2c1	13.9	9.3	-2.7	14.0	5.3	11.1	·
CC(C)C(CCNC1CCN(C)CC1)c1ccc(Cl)cc1 (stereo not drawn)	·	28.9	2.8	·	76.5*	-24.9	55.8*	Full FLuc ctr=54.2*
Cc1ccc(-n2c(SCC(=O)Nc3nccs3)nc3c(c2=O)SCC3)cc1	0.1	-14.6	4.7	-7.0	3.8	-25.9	·
Cc1ccc(/C=C/C(=O)c2ccccc2)cc1	-3.7	-4.0	-8.5	4.6	-26.9	-1.0	·
COc1cccc(-n2nnnc2S(C)(=O)=O)c1	-67.9	48.6	1.1	38.4	78.7*	104.7*	100.2*	Full FLuc ctr=3.9
COc1ccc(N2C(=O)N3[C@H](c4cccc(C)c4)[C@@H]4C(=O)N(Cc5ccccc5)C(=O)[C@@H]4[C@]3(Cc3ccccc3)C2=O)cc1	8.9	18.1	2.4	-7.0	69.8*	7.7	79.7*	Full FLuc ctr=35.6
